Laboratory results as given in publication PMC6938543 (Vaccine, 2019).

Experiments:
[1] = tested on: Anti-α-PVP/MDPV polyclonal antibody; assay: Competitive magnetic bead-based radioimmunoassay; type: binding, rat; details: MDPV-t2 tracer; for IC50: structurally related cathinones tested at 10 μM and 100 μM only
Outline: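 Sera came from male SD rats immunized sc with 100 μg bi-specific KLH conjugate plus 150 μL SAS. The competitive magnetic-bead RIA was specific for IgG binding and used tritium-labeled drug as tracer. Full inhibition curves with unlabeled drug gave IC50; one curve used a racemic homologous tritiated tracer. Analogues were tested only at 10 and 100 μM against 5 nM MDPV-t₂, scored as inhibition of tracer binding.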

[2] = MDPV and α-PVP serum concentrations after sc challenge dose; type: in vivo, rat; details: SAS and vaccinated rats, LC-MS/MS
[3] = humans; cited from earlier work
[4] = tested on: drug-specific pAb; details: pAb from earlier separate α-PVP and MDPV vaccines; cited from earlier work
[5] = tested on: male SD rats; type: in vivo, rat; details: SAS control rats; sc
Outline: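 Thirteen weeks after initial sc immunization (SAS alone or vaccine plus SAS), male SD rats (n=5–6/group) were habituated 60 min in litter-lined open-field chambers. They then got sc saline or drug at 0.3–5.6 mg/kg in ascending doses, 2–3 days apart, with each drug in a separate study. Video tracking ran 6 h; horizontal distance was summed per rat and reported as mean ± SD.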

[6] = Stability of α-PVP in extracted rat serum; type: physicochemical; details: 4 °C

Compound | inhibition of MDPV-t2 binding ([1]; 100 μM ligand) | IC50 [1] | also measured
CNC(C)Cc1ccc2c(c1)OCO2 (racemic) [MDMA, (±)-3,4-methylenedioxymethamphetamine] | ≤ 50% |  | 
CCC(C(=O)c1ccc2c(c1)OCO2)N1CCCC1 (stereo not drawn) [3,4-Methylenedioxy-α-pyrrolidinobutiophenone] | 50% | 100 µM | 
CC(C(=O)c1ccc2c(c1)OCO2)N1CCCC1 (stereo not drawn) [3,4-Methylenedioxy-α-pyrrolidinopropiophenone] |  | > 100 µM | 
C[C@H](N)C(=O)c1ccccc1 [(S)-Cathinone] |  | > 100 µM | 
CCCC(C(=O)c1ccc2c(c1)OCO2)N1CCCC1 (stereo not shown) [MDPV, 3,4-Methylenedioxypyrovalerone] |  |  | serum concentration 24 h after drug administration [2]: below the lower limit of quantitation; blood concentrations associated with recreational use [3]: 10 to 50 ng/mL; blood concentrations at intoxication and overdose [3]: 50 to 300 ng/mL; pAb affinities constants [4]: micromolar range
CNC(C)C(=O)c1ccc(C)cc1 (stereo not shown) [Mephedrone] |  | > 100 µM | 
CNC(C)C(=O)c1ccc2c(c1)OCO2 (stereo not shown) [Methylone] |  | > 100 µM | 
CCCC(NC)C(=O)c1ccccc1 (stereo not shown) [Pentedrone] |  | > 100 µM | 
CCCC(NC)C(=O)c1ccc2c(c1)OCO2 (stereo not shown) [Pentylone] |  | > 100 µM | 
CCCC(C(=O)c1ccc(C)cc1)N1CCCC1 (stereo not shown) [Pyrovalerone] |  |  | inhibition of MDPV-t2 binding ([1]; 10 μM ligand): 68%
COC(=O)[C@H]1[C@@H](OC(=O)c2ccccc2)C[C@@H]2CC[C@H]1N2C [cocaine] | ≤ 50% |  | 
NCCc1ccc(O)c(O)c1 [dopamine] | ≤ 50% |  | 
CNC[C@H](O)c1ccc(O)c(O)c1 [epinephrine] | ≤ 50% |  | 
CN[C@@H](C)Cc1ccccc1 [methamphetamine] | ≤ 50% |  | 
NC[C@H](O)c1ccc(O)c(O)c1 [norepinephrine] | ≤ 50% |  | 
c1ccc(C2(N3CCCCC3)CCCCC2)cc1 [phencyclidine] | ≤ 50% |  | 
CN[C@@H](C)[C@@H](O)c1ccccc1 [pseudoephedrine] | ≤ 50% |  | 
NCCc1c[nH]c2ccc(O)cc12 [serotonin] | ≤ 50% |  | 
NCCc1ccc(O)cc1 [tyramine] | ≤ 50% |  | 
CCCC(C(=O)c1ccccc1)N1CCCC1 (stereo not drawn) [α-PVP, α-pyrrolidinovalerophenone] |  |  | dose of peak effect on horizontal movement [5]: 1.0 mg/kg; serum concentration 24 h after drug administration [2]: below the lower limit of quantitation; stability in extracted serum [6]: at least 59 h; pAb affinities constants [4]: micromolar range
(S)-Methcathinone |  | > 100 µM | 
